This is an account of results in ChEMBL document CHEMBL1140523, “Benzazepinone Nav1.7 blockers: potential treatments for neuropathic pain” (Bioorg Med Chem Lett, 2007).

One series concerns the target hERG (KCNH2) (Homo sapiens, UniProt Q12809). In words: (§1) Displacement of [35S]MK-0499 from hERG at 10 uM. As to conditions: probe [35S]MK-0499. Background: Loss of bound radioactivity is the signal in a displacement assay; it reports binding, not function.
Series [1] concerns the target Sodium channel protein type 9 subunit alpha (Homo sapiens, UniProt Q15858). Kind of series: Inhibition of human sodium channel Nav1.7 by FRET assay. In a few lines:
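hNav1.7 block was measured in a functional membrane-potential assay read out as FRET between two membrane-associated dyes.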

Series [2] in a line: (§2) Oral bioavailability in Sprague-Dawley rat at 3 mg/kg. The format is ADME, organism-based. As to conditions: Sprague-Dawley, in vivo. In a few lines:
(§3)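 Fasted male Sprague–Dawley rats received 1.0 mg/kg iv through a femoral vein cannula (n = 3) or 3.0 mg/kg po by gavage (n = 3). Serial blood was drawn at 5 min (iv only), 15 and 30 min, and 1, 2, 4, 6 and 8 h. Plasma was protein-precipitated with acetonitrile and analysed by LC–MS/MS.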

A short description of series [3]: Cmax in Sprague-Dawley rat at 1 mg/kg, iv or 3 mg/kg, po. The note with it: in vivo. The format is ADME, organism-based. The gist of the method: as §3
Series [4] is described as follows: Plasma clearance in Sprague-Dawley rat at 1 mg/kg, iv or 3 mg/kg, po. The format is ADME, organism-based. In a few lines:
as §3

Series [5] in a line: (§4) Half life in Sprague-Dawley rat at 1 mg/kg, iv or 3 mg/kg, po. The format is ADME, organism-based. As to conditions: Sprague-Dawley, in vivo. The gist of the method:
as §3

The subject of series [6] is Rattus norvegicus. In words: Reversal of allodynia in rat at 10 mg/kg, po after 2 hrs. The format is functional.
For series [7], the system named is Rattus norvegicus. Kind of series: Reversal of allodynia in rat at 10 mg/kg, po after 4 hrs. The series is classed as functional.
Series [8] deals with Voltage-gated inwardly rectifying potassium channel KCNH2 (Homo sapiens, UniProt Q12809). Described as §1. The note with it: 10 µM.
Series [9] deals with Rattus norvegicus. Described as §2. The format is ADME, organism-based. As to conditions: in vivo. The gist of the method:
as §3

Series [10] concerns Rattus norvegicus. The description is as §4. The format is ADME, organism-based. The note with it: in vivo. The gist of the method: as §3

In general, inhibition refers to how much of the control response was suppressed. Higher therefore signals a response far below the control. As a reminder, the IC50 is the concentration at which inhibition is half-maximal. High values mean lower potency, low ones higher potency. Usually bioavailability stands for the share of a dose that reaches the circulation, judged against a reference dose that is usually intravenous. By Cmax is commonly meant the maximum level reached in the sampled fluid or tissue. The half-life is how long it takes for the measured level to halve. Low readings indicate rapid decline, high ones slow decline. In general, Inhibition refers to the percentage by which the read-out fell short of the control. Lower therefore signals a weak effect.

hERG (KCNH2), sequence (Q12809 whole entry): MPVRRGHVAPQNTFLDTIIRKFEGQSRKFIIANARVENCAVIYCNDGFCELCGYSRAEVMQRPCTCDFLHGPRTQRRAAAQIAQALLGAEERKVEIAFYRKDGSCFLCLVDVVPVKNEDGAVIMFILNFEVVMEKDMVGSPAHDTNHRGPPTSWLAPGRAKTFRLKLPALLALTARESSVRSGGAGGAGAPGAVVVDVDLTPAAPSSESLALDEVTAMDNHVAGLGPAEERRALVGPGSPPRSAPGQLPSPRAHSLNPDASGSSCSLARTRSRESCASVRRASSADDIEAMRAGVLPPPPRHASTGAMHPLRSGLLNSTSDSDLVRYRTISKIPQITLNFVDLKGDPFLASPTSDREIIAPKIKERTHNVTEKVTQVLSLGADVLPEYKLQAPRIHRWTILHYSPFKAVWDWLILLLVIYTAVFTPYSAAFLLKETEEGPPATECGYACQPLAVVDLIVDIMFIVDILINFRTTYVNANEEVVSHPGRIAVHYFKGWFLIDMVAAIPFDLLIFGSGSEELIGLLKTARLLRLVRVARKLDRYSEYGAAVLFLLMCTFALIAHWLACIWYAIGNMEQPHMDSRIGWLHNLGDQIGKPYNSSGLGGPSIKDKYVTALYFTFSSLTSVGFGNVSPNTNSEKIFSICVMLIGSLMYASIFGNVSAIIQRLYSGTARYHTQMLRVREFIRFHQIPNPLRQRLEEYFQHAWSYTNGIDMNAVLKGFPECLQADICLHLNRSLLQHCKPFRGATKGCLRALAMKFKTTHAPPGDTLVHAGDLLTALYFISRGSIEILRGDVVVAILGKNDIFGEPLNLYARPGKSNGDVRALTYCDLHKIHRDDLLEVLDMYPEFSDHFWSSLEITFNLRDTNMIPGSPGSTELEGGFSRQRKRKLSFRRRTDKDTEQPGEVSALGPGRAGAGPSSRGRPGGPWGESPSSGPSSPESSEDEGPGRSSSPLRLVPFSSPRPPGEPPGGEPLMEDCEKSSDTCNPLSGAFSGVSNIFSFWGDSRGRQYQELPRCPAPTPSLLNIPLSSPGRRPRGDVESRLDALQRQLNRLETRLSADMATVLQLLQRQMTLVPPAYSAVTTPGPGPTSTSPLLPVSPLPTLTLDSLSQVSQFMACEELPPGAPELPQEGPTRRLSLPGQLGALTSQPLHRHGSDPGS
Sodium channel protein type 9 subunit alpha, sequence (Q15858 whole entry): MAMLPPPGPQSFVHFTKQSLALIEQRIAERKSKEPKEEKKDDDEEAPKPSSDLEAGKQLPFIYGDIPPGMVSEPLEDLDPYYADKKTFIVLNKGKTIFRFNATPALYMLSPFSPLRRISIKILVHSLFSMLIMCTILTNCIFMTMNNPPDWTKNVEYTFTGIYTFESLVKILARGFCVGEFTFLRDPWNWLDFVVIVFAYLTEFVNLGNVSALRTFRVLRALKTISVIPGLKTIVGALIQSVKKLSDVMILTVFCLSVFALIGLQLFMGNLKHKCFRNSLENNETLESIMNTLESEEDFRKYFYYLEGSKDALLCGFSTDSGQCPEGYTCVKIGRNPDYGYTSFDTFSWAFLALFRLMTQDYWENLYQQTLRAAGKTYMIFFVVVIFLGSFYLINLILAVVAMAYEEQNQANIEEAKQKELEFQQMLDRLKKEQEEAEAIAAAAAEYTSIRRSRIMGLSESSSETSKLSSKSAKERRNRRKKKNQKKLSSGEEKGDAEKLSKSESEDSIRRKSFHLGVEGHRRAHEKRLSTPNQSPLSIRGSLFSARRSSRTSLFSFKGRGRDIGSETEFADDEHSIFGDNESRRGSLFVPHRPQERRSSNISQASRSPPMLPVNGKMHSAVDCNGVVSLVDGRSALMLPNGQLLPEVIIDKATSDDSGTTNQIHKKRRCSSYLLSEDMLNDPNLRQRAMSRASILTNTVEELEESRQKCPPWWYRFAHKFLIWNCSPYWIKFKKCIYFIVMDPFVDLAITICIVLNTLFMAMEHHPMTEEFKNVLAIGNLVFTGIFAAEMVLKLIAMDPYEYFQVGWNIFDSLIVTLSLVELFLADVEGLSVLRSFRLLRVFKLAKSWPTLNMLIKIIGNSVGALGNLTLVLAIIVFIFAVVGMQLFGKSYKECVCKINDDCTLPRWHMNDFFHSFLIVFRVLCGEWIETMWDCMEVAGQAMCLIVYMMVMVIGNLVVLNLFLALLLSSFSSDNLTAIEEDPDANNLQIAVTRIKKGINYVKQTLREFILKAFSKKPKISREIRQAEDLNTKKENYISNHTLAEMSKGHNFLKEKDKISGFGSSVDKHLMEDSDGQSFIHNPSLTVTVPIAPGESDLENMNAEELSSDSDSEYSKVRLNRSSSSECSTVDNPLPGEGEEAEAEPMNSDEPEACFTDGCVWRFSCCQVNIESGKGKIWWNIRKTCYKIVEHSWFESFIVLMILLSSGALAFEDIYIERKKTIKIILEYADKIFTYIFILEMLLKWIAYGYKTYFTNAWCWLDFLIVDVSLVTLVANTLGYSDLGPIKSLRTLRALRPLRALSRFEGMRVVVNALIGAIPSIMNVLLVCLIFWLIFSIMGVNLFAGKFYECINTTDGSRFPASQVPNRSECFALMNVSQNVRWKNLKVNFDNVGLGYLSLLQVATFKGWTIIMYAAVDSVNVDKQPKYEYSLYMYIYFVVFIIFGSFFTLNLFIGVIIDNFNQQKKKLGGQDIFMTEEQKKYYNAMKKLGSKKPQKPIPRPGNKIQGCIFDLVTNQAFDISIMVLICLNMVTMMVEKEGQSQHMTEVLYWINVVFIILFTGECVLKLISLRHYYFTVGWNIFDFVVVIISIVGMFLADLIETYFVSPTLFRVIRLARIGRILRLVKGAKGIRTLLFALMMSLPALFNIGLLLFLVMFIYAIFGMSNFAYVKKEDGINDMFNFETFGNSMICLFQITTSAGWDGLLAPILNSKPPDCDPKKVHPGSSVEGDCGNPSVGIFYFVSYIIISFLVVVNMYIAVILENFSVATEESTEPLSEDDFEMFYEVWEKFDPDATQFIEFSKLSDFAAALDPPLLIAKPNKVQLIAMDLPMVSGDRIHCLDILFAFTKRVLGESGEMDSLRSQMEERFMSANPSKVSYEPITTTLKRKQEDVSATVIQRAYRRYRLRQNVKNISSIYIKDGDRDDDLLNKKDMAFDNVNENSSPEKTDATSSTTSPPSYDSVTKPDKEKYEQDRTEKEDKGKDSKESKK
Voltage-gated inwardly rectifying potassium channel KCNH2, sequence (Q12809 whole entry): as the sequence (Q12809 whole entry) above

Regarding `CC(C)N1C(=O)[C@H](NC(=O)[C@@H](Cc2ccccc2OC(F)(F)F)NC(=O)OC(C)(C)C)CCc2ccccc21`, on hERG (KCNH2), at 10 µM the inhibition was 17%.
Consider `CC(C)N1C(=O)[C@H](NC(=O)[C@@H](Cc2ccccc2OC(F)(F)F)NC(=O)c2ccc(F)cc2C(F)(F)F)CCc2ccccc21`, for which the IC50 in [1] stood at 128 nM. Moreover, at hERG (KCNH2), the inhibition at 10 µM was 31%. Besides, the bioavailability in series [2] worked out at 86%. For the same compound, the concentration in [3] peaked (Cmax) at 430 nM. In [4], this compound gave a clearance of 51 mL/min/kg. The compound further gave a half-life in series [5] of 2.6 h.
`CC(C)N1C(=O)[C@H](NC(=O)[C@@H](Cc2ccccc2OC(F)(F)F)NC(=O)c2ccccn2)CCc2ccccc21` yielded an IC50 in series [1] of 177 nM. The compound also registered an inhibition at 10 µM at hERG (KCNH2) of 61%. For the same compound, the bioavailability in [2] came out at 60%. Besides, in series [3], the Cmax came to 550 nM. For the same compound, the clearance in series [4] stood at 43 mL/min/kg. Besides, in [5], the half-life is 1.2 h.
`CC(C)N1C(=O)[C@H](NC(=O)[C@@H](Cc2ccccc2OC(F)(F)F)NC(=O)c2ccncc2)CCc2ccccc21` came in with an IC50 in series [1] of 453 nM. On hERG (KCNH2), the inhibition at 10 µM came to 44%.
`CC(C)N1C(=O)[C@H](NC(=O)[C@@H](Cc2ccccc2OC(F)(F)F)NC(=O)c2cncnc2)CCc2ccccc21`: the IC50 in series [1] is above 1000 nM.
`CC(C)N1C(=O)[C@H](NC(=O)[C@@H](Cc2cccc(F)c2F)NC(=O)c2ccc(F)cc2C(F)(F)F)CCc2cc(Cl)ccc21` registered an IC50 in series [1] of 146 nM. Also, on hERG (KCNH2), the inhibition at 10 µM is 3%.
The compound `CC(C)N1C(=O)[C@H](NC(=O)[C@@H](Cc2ccccc2OC(F)(F)F)NC(=O)c2ccc(F)cc2C(F)(F)F)CCc2cc(Cl)ccc21` showed an IC50 in series [1] of 169 nM. Besides, the inhibition at 10 µM on hERG (KCNH2) turned out to be 7%. This compound also registered a bioavailability in series [2] of 65%. In series [3], this compound had a Cmax of 520 nM. Besides, the clearance in [4] was 29 mL/min/kg. In series [5], this compound showed a half-life of 2.6 h.
Regarding `CC(C)N1C(=O)[C@H](NC(=O)[C@@H](Cc2ccccc2OC(F)(F)F)NC(=O)OC(C)(C)C)COc2ccccc21`, in series [1], the IC50 turned out to be 44 nM. In addition, the inhibition at 10 µM on hERG (KCNH2) amounted to 17%. This compound also yielded a bioavailability in series [2] of 25%. This compound also came in with a clearance in [4] of 40 mL/min/kg. The half-life in series [5] is 2 h.
In series [1], `CC(C)N1C(=O)[C@H](NC(=O)[C@@H](Cc2ccccc2F)NC(=O)c2ccc(F)cc2C(F)(F)F)CCc2cc(Cl)ccc21` came in with an IC50 of 30 nM. Moreover, at hERG (KCNH2), the inhibition at 10 µM stood at 32%. Further, in series [2], the bioavailability turned out to be 90%. Moreover, in series [3], the peak concentration (Cmax) is 330 nM. In series [4], this compound displayed a clearance of 44 mL/min/kg. Also, in series [5], the half-life is 2.8 h. Moreover, the Activity in the series with Rattus norvegicus [6] was determined as 56%; in the series with Rattus norvegicus [7], 28%.
`CC(C)N1C(=O)[C@H](NC(=O)[C@@H](Cc2ccc(F)cc2F)NC(=O)c2ccc(F)cc2C(F)(F)F)CCc2cc(Cl)ccc21` registered an IC50 in series [1] above 1000 nM.
Compound `CC(C)N1C(=O)[C@H](NC(=O)[C@@H](Cc2ccccc2OC(F)(F)F)NC(=O)C(C)(C)C)CCc2ccccc21` returned an IC50 in series [1] of 131 nM. On hERG (KCNH2), this compound displayed an inhibition at 10 µM of 18%. The compound further displayed a bioavailability in [2] of 16%. Also, in [3], the Cmax amounted to 140 nM. Besides, the clearance in series [4] came out at 31 mL/min/kg. Moreover, the half-life in [5] is 1.8 h.
In series [1], `CC(C)N1C(=O)[C@H](NC(=O)[C@@H](Cc2ccccc2OC(F)(F)F)NC(=O)OC(C)(C)C)CCc2cc(Cl)ccc21` registered an IC50 of 108 nM. This compound yielded an inhibition at 10 µM on hERG (KCNH2) of 32%. The bioavailability in series [2] was determined as 31%. Further, the clearance in series [4] turned out to be 13 mL/min/kg. This compound showed a half-life in series [5] of 3 h.
The compound `CC(C)N1C(=O)[C@H](NC(=O)[C@@H](Cc2ccccc2OC(F)(F)F)NC(=O)C(C)(C(F)(F)F)C(F)(F)F)CCc2ccccc21` came in with an IC50 in [1] of 203 nM. In addition, the inhibition at 10 µM at hERG (KCNH2) was 10%. The compound further registered a bioavailability in [2] of 42%. Also, the Cmax in series [3] was 330 nM. The same compound displayed a clearance in [4] of 23 mL/min/kg. Besides, in [5], the half-life was 2.5 h.
Take `CC(C)N1C(=O)[C@H](NC(=O)[C@@H](Cc2c(F)cccc2F)NC(=O)c2ccc(F)cc2C(F)(F)F)CCc2cc(Cl)ccc21`: in series [1], the IC50 turned out to be 290 nM. Further, 10 µM produced 7% inhibition on hERG (KCNH2). The compound also gave a bioavailability in series [2] of 68%. In series [3], this compound yielded a Cmax of 740 nM. This compound also had a clearance in series [4] of 19 mL/min/kg. Further, in series [5], the half-life was 2 h. Further, the Activity is on record as 18% in the series on Rattus norvegicus [6] and 35% in the series on Rattus norvegicus [7].
`CC(C)N1C(=O)[C@H](NC(=O)[C@@H](Cc2c(Cl)cccc2Cl)NC(=O)c2ccc(F)cc2C(F)(F)F)CCc2cc(Cl)ccc21` showed an IC50 in [1] of 107 nM. Also, the inhibition at 10 µM at hERG (KCNH2) was 20%. Also, the bioavailability in series [2] turned out to be 70%. The Cmax in series [3] amounted to 1470 nM. Moreover, the clearance in [4] turned out to be 12 mL/min/kg. The half-life in series [5] is 2.9 h. Besides, the Activity with Rattus norvegicus [6] amounted to 14%; in the series with Rattus norvegicus [7], 9%.
`CC(C)N1C(=O)[C@H](NC(=O)[C@@H](Cc2ccccc2OC(F)(F)F)NC(=O)c2ncccn2)CCc2ccccc21` had an IC50 in series [1] above 1000 nM. This compound also showed an inhibition at 10 µM on hERG (KCNH2) of 15%.
Consider `CC(C)N1C(=O)[C@H](NC(=O)[C@@H](Cc2cc(F)ccc2F)NC(=O)c2ccc(F)cc2C(F)(F)F)CCc2cc(Cl)ccc21`, for which 232 nM corresponded to half-maximal inhibition in series [1] (IC50). This compound also yielded an inhibition at 10 µM at hERG (KCNH2) of 10%. In series [2], this compound showed a bioavailability of 42%. For the same compound, the Cmax in [3] came out at 260 nM. Moreover, the clearance in series [4] is 32 mL/min/kg. The same compound showed a half-life in series [5] of 2.2 h. The figures for the Activity in the series with Rattus norvegicus [6] and in the series on Rattus norvegicus [7] were 55% and 61%, respectively.
In the case of `CC(C)N1C(=O)[C@H](NC(=O)[C@@H](Cc2ccccc2OC(F)(F)F)NC(=O)C(F)(F)F)CCc2ccccc21`, half-maximal inhibition in series [1] (IC50) required 868 nM. This compound gave an inhibition at 10 µM on hERG (KCNH2) of 40%.
On the same counts, the results for `CC(C)N1C(=O)[C@H](NC(=O)[C@@H](Cc2ccccc2OC(F)(F)F)NC(=O)c2ccccc2C(F)(F)F)CCc2ccccc21` are 98 nM and 0%.
In turn, `CC(C)N1C(=O)[C@H](NC(=O)[C@@H](Cc2ccccc2OC(F)(F)F)NC(=O)c2ccc(F)cc2)CCc2ccccc21` gave an IC50 in series [1] of 94 nM. Moreover, the inhibition at 10 µM on hERG (KCNH2) is 26%. This compound had a bioavailability in series [2] of 50%. In series [3], this compound yielded a Cmax of 240 nM. Besides, the clearance in series [4] is 66 mL/min/kg. In series [5], this compound had a half-life of 2.1 h.
`CC(C)N1C(=O)[C@H](NC(=O)[C@@H](Cc2ccccc2OC(F)(F)F)NC(=O)c2ccc(C(F)(F)F)cc2)CCc2ccccc21` returned an IC50 in [1] of 175 nM. The compound also had an inhibition at 10 µM on hERG (KCNH2) of 43%.
Consider `CC(=O)N[C@H](Cc1ccccc1OC(F)(F)F)C(=O)N[C@@H]1CCc2ccccc2N(C(C)C)C1=O`, for which, in series [1], the IC50 is above 1000 nM. Besides, on hERG (KCNH2), testing at 10 µM gave an inhibition of 9%.
`CC(C)N1C(=O)[C@H](NC(=O)[C@@H](Cc2ccccc2OC(F)(F)F)NC(=O)c2ccccc2)CCc2ccccc21` returned an IC50 in series [1] of 22 nM. Further, 10 µM produced 83% inhibition on hERG (KCNH2). In [2], this compound had a bioavailability of 18%. In series [3], this compound had a Cmax of 150 nM. In series [4], the clearance came to 43 mL/min/kg. In addition, in [5], the half-life was 1.5 h.
Turning to `CC(C)N1C(=O)C(NC(=O)[C@@H](Cc2ccccc2OC(F)(F)F)NC(=O)OC(C)(C)C)CCc2cccnc21` (stereo in doubt; 24), in series [1], the IC50 stood at 80 nM. The same compound showed an Inhibition in series [8] of 7%. The F in the series on Rattus norvegicus [9] is reported as 4%. Besides, the t1/2 in the series with Rattus norvegicus [10] amounted to 1.9 h.
`CC(C)N1C(=O)C(NC(=O)[C@@H](Cc2ccccc2OC(F)(F)F)NC(=O)OC(C)(C)C)CCc2cccnc21` (stereo in doubt; 25) returned an IC50 in series [1] of 79 nM. Moreover, the Inhibition in series [8] is 18%. In the series with Rattus norvegicus [9], this compound had an F of 27%. The compound further returned a clearance in [4] of 24 mL/min/kg. The compound further gave a half-life in series [5] of 1.4 h.
